Measurements: PubChem BioAssay AID624307 (The Scripps Research Institute Molecular Screening Center, 2012)
The source made the active and inactive calls.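 The calls were made as follows: active = relative luminescence ratio of 1.25 or more at any tested dose; inactive = ratio below 1.25 at every tested dose.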

assay: StAR promoter luciferase reporter activators, dose response, counter-screen for DAX1 inhibitor project, cell-based, luminescence, HEK293, powder samples, assay provider (AID 624307); conditions: HEK293 StAR promoter luciferase reporter (DAX-1/SF-1); series mostly up to 100 µM
Method in brief: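 Material: HEK293 transfectants with DAX-1, SF-1 and StAR-luciferase reporter / Compound dosing: 100 µM single dose plus three-point 1:2 series from 50 µM / Technique: luciferase luminescence from StAR promoter reporter / Read-out: luminescence relative to DMSO / Replication: triplicate per concentration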

Structure (SMILES)	outcome
Cc1occc1C(=O)Nc1ccc2c(c1)OCO2	inactive
Cn1c(=O)n(C)c2cc(C(=O)Nc3ccc4c(c3)OCCO4)ccc21	inactive
O=C(Nc1ccc2c(c1)OCCO2)c1ccc2ccccc2c1	inactive
CN(C)c1cccc(C(=O)Nc2ccc3c(c2)OCCO3)c1	inactive
COc1ccc(OC)c(C(C)NC(=O)c2c(F)cccc2Cl)c1 (centres undefined)	inactive
COc1cccc(C(=O)Nc2ccc3c(c2)OCCO3)c1	inactive
COc1cccc(C(=O)Nc2ccc3c(c2)OCO3)c1	inactive
COc1ccc(OC)c(C(C)NC(=O)c2ccc(Cl)cc2)c1 (centres undefined)	inactive
O=C(Nc1ccc2c(c1)OCO2)c1ccc2ccccc2c1	inactive
COc1ccc(OC)c(C(C)NC(=O)c2ccccc2)c1 (centres undefined)	inactive
COc1ccc(OC)c(C(C)NC(=O)c2ccc3c(c2)OCCO3)c1 (centres undefined)	inactive
Cn1c(=O)n(C)c2cc(C(=O)Nc3ccc4c(c3)OCO4)ccc21	inactive
COc1ccc(OC)c(C(C)NC(=O)c2cccc(F)c2)c1 (centres undefined)	inactive
COc1ccc(OC)c(C(C)NC(=O)c2cccc(C)c2)c1 (centres undefined)	inactive
O=C(Nc1ccc2c(c1)OCO2)c1ccc(C2SCC(=O)N2Cc2ccccc2)cc1 (centres undefined)	inactive
COc1ccc(OC)c(C(C)NC(=O)c2cccc3ccccc23)c1 (centres undefined)	inactive
O=C(Nc1ccc2c(c1)OCO2)c1cccs1	inactive
COc1ccc(OC)c(C(C)NC(=O)c2ccccc2C)c1 (centres undefined)	inactive
O=C(Nc1ccc2c(c1)OCO2)c1ccc(C2SCC(=O)N2Cc2ccco2)cc1 (centres undefined)	inactive
CSc1ccccc1C(=O)Nc1ccc2c(c1)OCO2	inactive
COc1ccc(OC)c(C(C)NC(=O)c2ccccc2F)c1 (centres undefined)	inactive
COc1cccc(C(=O)NC(C)c2cc(OC)ccc2OC)c1 (centres undefined)	inactive
COc1ccc(OC)c(C(C)NC(=O)c2ccccc2Cl)c1 (centres undefined)	inactive
Cc1cc(C(=O)Nc2ccc3c(c2)OCO3)cs1	inactive
COc1ccc(OC)c(C(C)NC(=O)c2ccc(F)cc2)c1 (centres undefined)	inactive
O=C(Cc1cccs1)Nc1ccc2c(c1)OCO2	inactive
COc1ccc(OC)c(C(C)NC(=O)c2ccc(C)cc2)c1 (centres undefined)	inactive
COc1ccc(OC)c(C(C)NC(=O)c2ccc(C(C)(C)C)cc2)c1 (centres undefined)	inactive
CSc1ccccc1C(=O)Nc1ccc2c(c1)OCCO2	inactive
